IDH1 mut inh: blocks human IDH1 R132H reductase activity | AID 624101 | O75874 | inhibition, % at 10 µM | hit rate 0.18% among 70,000 | diaphorase/resazurin fluorescence, 60 min; in the data active means inhibition above about 34%; inconclusive means no clear call, values can overlap the other calls; inactive means below about 11%
Target sequence (O75874 whole entry R132H): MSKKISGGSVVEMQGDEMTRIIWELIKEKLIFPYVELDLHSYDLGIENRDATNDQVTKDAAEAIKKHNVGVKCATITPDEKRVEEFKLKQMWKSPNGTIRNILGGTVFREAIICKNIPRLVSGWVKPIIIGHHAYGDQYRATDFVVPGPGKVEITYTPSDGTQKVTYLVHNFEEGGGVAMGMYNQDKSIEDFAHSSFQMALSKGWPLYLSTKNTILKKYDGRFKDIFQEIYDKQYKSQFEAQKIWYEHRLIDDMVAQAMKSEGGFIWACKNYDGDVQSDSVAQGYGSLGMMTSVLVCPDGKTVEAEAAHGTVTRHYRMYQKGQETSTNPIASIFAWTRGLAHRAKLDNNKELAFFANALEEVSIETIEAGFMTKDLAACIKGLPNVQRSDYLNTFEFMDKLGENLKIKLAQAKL
KDM4C inh: KDM4C (human) demethylase inhibition | GST-KDM4C 2-372, H3K9me3 peptide, LANCE TR-FRET | Q9H3R0 | inhibition, % at 12.5 µM | hit rate 0.15% among 96,000;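 active means mean replicate inhibition above about 25%, with at least 55% of replicates also reaching it, limit read from the data, passing the limit was not always enough; inconclusive means only one of those two conditions met; inactive means neither condition met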
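System – N-terminal GST-fused human GASC-1 (KDM4C) fragment, residues 2-372 · Input – enzyme final amount 10 nM · Technique – LANCE TR-FRET, Eu antibody, ULight-streptavidin, EDTA, ex 340 nm, em 618/671 nm · Medium – HEPES buffer, pH 7.5, plus ascorbate · Incubation – enzyme reaction 30 min, then detection 60 min, both room temperature · Reagent – H3K9me3 peptide with Fe(II)/2OG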
T cruzi growth-1: blocks T. cruzi growth in NIH3T3 culture; T. cruzi beta-gal in NIH3T3, GalScreen luminescence, 90 h; inhibition, % at 8.34 µM; AID 624255; hit rate 5.9% among 77,000;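 active means mean inhibition above about 93%, with at least 55% of replicates each passing it, limit read from the data, passing the limit was not always enough; inconclusive means only one of those two conditions holds; inactive means neither condition holds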
T cruzi growth-2: Trypanosoma cruzi proliferation inhibition; shares compounds with T cruzi growth-1; T. cruzi beta-gal in NIH3T3, GalScreen luminescence, 90 h; inhibition, % at 8.35 µM; hit rate 72% among 5,600; AID 651739;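 active means mean replicate inhibition above about 95% and at least 55% of replicates individually reaching it, limit read from the data; inconclusive means only one of the two criteria is met; inactive means neither criterion is met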
T cruzi growth-3: inhibitors of T. cruzi proliferation. shares compounds with T cruzi growth-1. inhibition, % at 2.09 µM. T. cruzi beta-gal in NIH3T3, GalScreen luminescence, 90 h. hit rate 21% among 5,600;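 active means mean inhibition above about 95%, with at least 55% of replicates also reaching it, limit read from the data; inconclusive means meets just one of the two conditions; inactive means meets neither condition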
NIH3T3 tox: kills mouse NIH/3T3 fibroblasts | shares compounds with T cruzi growth-1 | NIH/3T3 viability, CellTiter-Glo ATP luminescence, 90 h | cytotoxicity (signal decrease), % at 8.35 µM | hit rate 14% among 5,600;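 active means mean signal decrease across replicates above about 35% based on untreated-well scatter, with enough replicates individually passing, limit read from the data; inconclusive means no rule stated though some were filed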
3T3 cytotox 2: cytotoxicity in mouse NIH/3T3 fibroblasts; shares compounds with T cruzi growth-1; NIH/3T3 viability, CellTiter-Glo ATP luminescence, 90 h; inhibition, % at 24.9 µM; hit rate 56% among 5,600; AID 651744;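 active means mean loss of cell viability signal at or above a set limit, and enough replicates individually reaching it; inconclusive means meets only the mean limit or only the replicate share; inactive means meets neither condition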
A number is an active result. The sample as a whole holds a higher share of hits than the screen did.

Results for C/C=C/c1ccc([C@H]2[C@@H](CO)N3CCCCN(C(=O)Cc4ccncc4)C[C@@H]23)cc1 ?
KDM4C inh: inactive; T cruzi growth-1: inactive

What do the screens show for `COC1CC(O[C@H]2CC[C@@]3(C)C(CCC4C3CC[C@]3(C)C(C5=CC(=O)OC5)CCC43O)C2)OC(C)C1OC1OC(COC2OC(CO)C(O)C(O)C2O)C(O)C(O)C1O` (stereo partly specified)?
IDH1 mut inh: inactive

How did O=C(Cc1ccccn1)N1CCCCN2[C@H](C1)[C@H](c1ccc(-c3ccccc3)cc1)[C@@H]2CO do in these assays?
KDM4C inh: inactive; T cruzi growth-1: inactive

What do the screens show for `O=C(Cc1ccccn1)N1CCCCN2[C@H](CO)[C@@H](c3ccc(-c4ccc(F)cc4)cc3)[C@H]2C1`?
KDM4C inh: inactive; T cruzi growth-1: inactive

Results for N#Cc1cccc(-c2ccc([C@H]3[C@H]4CN(C(=O)Cc5ccncc5)CCCCN4[C@H]3CO)cc2)c1 ?
KDM4C inh: inactive; T cruzi growth-1: 105.4; T cruzi growth-2: inactive; T cruzi growth-3: inactive; NIH3T3 tox: inactive; 3T3 cytotox 2: 46.6

Results for CC[C@@H]1/C=C\C=C\C[C@H](C)[C@@H](O)[C@](C)(O)C(=O)[C@H](C)[C@@H](O)[C@H](C)C(=O)[C@H](C)[C@@H](O)[C@H](C)/C=C/C(=O)O[C@H]2[C@@H](C)[C@@H](CC1)O[C@@]1(CC[C@@H](C)[C@@H](C[C@H](C)O)O1)[C@@H]2C ?
IDH1 mut inh: inactive

What do the screens show for `COc1ccc(C#Cc2ccc([C@H]3[C@H]4CN(C(=O)Cc5ccccc5)CCCCN4[C@H]3CO)cc2)cc1`?
KDM4C inh: inactive; T cruzi growth-1: inactive

Results for O=C(Cc1ccncc1)N1CCCCN2[C@@H](CO)[C@@H](c3ccc(-c4ccncc4)cc3)[C@@H]2C1 ?
KDM4C inh: inactive; T cruzi growth-1: inactive

Results for C[C@H]1CN([C@@H](C)CO)C(=O)CCCn2cc(nn2)CO[C@H]1CN(C)C(=O)Oc1cccc2ccccc12 ?
IDH1 mut inh: inactive; KDM4C inh: inactive; T cruzi growth-1: 116.7; T cruzi growth-2: inactive; T cruzi growth-3: inactive; NIH3T3 tox: inactive; 3T3 cytotox 2: inactive

How did COc1ccc(C#Cc2ccc([C@H]3[C@H](CO)N4CCCCN(C(=O)Cc5ccncc5)C[C@@H]34)cc2)cc1 do in these assays?
KDM4C inh: inactive; T cruzi growth-1: 105.9; T cruzi growth-2: 107.7; T cruzi growth-3: inactive; NIH3T3 tox: inactive; 3T3 cytotox 2: 104.7

How did O=C(Cc1ccncc1)N1CCCCN2[C@H](CO)[C@H](c3ccc(-c4ccncc4)cc3)[C@@H]2C1 do in these assays?
KDM4C inh: inactive; T cruzi growth-1: 101.6; T cruzi growth-2: inactive; T cruzi growth-3: inactive; NIH3T3 tox: inactive; 3T3 cytotox 2: inactive

How did COc1cc2c(cc1OC)-c1c(OC)c(OC)c(N)c3c1[C@H](C2)N(C)CC3 do in these assays?
IDH1 mut inh: inactive

Results for COc1ccc2c(c[n+](C)c3c4cc5c(cc4ccc23)OCO5)c1OC ?
IDH1 mut inh: 101

Results for COc1cccc(-c2ccc([C@H]3[C@H](CO)N4CCCCN(C(=O)Cc5ccncc5)C[C@@H]34)cc2)c1 ?
KDM4C inh: inactive; T cruzi growth-1: inactive

How did O=C(Cc1ccccn1)N1CCCCN2[C@@H](CO)[C@@H](c3ccc(Br)cc3)[C@@H]2C1 do in these assays?
KDM4C inh: inactive; T cruzi growth-1: inactive

What do the screens show for `COc1ccc2c(c1OC)CN1CCc3cc4c(cc3C1C2)OCO4` (stereo unspecified)?
IDH1 mut inh: inactive

How did COc1ccc(-c2ccc([C@H]3[C@H](CO)N4CCCCN(C(=O)Cc5ccccc5)C[C@@H]34)cc2)cc1 do in these assays?
KDM4C inh: inactive; T cruzi growth-1: 108.0; T cruzi growth-2: 106.8; T cruzi growth-3: inactive; NIH3T3 tox: inactive; 3T3 cytotox 2: 105.6

Results for N#Cc1cccc(-c2ccc([C@@H]3[C@@H](CO)N4CCCCN(C(=O)Cc5ccccc5)C[C@@H]34)cc2)c1 ?
KDM4C inh: inactive; T cruzi growth-1: inactive

What do the screens show for `CCCC(C)n1[nH]c(=O)c2c1NC(=O)CSC2c1cccc([N+](=O)[O-])c1` (stereo unspecified)?
IDH1 mut inh: inactive

What do the screens show for `N#Cc1cccc(-c2ccc([C@H]3[C@H]4CN(C(=O)Cc5ccccc5)CCCCN4[C@H]3CO)cc2)c1`?
KDM4C inh: inactive; T cruzi growth-1: inconclusive; T cruzi growth-2: inactive; T cruzi growth-3: inactive; NIH3T3 tox: inactive; 3T3 cytotox 2: inactive

How did CC(=O)OC1CCC2(C)C(CC[C@@H]3[C@@H]2CCC2(C)C(C4=CC(=O)OC4)CCC32O)C1 (stereo partly specified) do in these assays?
IDH1 mut inh: inactive

What do the screens show for `COc1ccc(-c2ccc([C@H]3[C@@H](CO)N4CCCCN(C(=O)Cc5ccccc5)C[C@@H]34)cc2)cc1`?
KDM4C inh: inactive; T cruzi growth-1: 102.1; T cruzi growth-2: 106.8; T cruzi growth-3: 105.9; NIH3T3 tox: inactive; 3T3 cytotox 2: inconclusive

How did COc1cccc(-c2ccc([C@H]3[C@@H](CO)N4CCCCN(C(=O)Cc5ccncc5)C[C@H]34)cc2)c1 do in these assays?
KDM4C inh: inactive; T cruzi growth-1: 107; T cruzi growth-2: 110; T cruzi growth-3: inactive; NIH3T3 tox: inactive; 3T3 cytotox 2: 48

What do the screens show for `N#Cc1cccc(-c2ccc([C@@H]3[C@H]4CN(C(=O)Cc5ccccc5)CCCCN4[C@H]3CO)cc2)c1`?
KDM4C inh: inactive; T cruzi growth-1: inactive

Results for COC(=O)C1=CO[C@H](C)[C@@H]2CN3CCC4(C(=O)Nc5ccccc54)C3C[C@H]12 (stereo partly specified) ?
IDH1 mut inh: inactive

Results for O=C(Cc1ccccn1)N1CCCCN2[C@H](CO)[C@@H](c3ccc(-c4ccccc4)cc3)[C@H]2C1 ?
KDM4C inh: inactive; T cruzi growth-1: inactive

Results for Cc1ccccc1-c1ccc([C@H]2[C@H]3CN(C(=O)Cc4ccccn4)CCCCN3[C@H]2CO)cc1 ?
KDM4C inh: inactive; T cruzi growth-1: inconclusive; T cruzi growth-2: inactive; T cruzi growth-3: inactive; NIH3T3 tox: inactive; 3T3 cytotox 2: inactive

How did O=C(Cc1ccccn1)N1CCCCN2[C@@H](CO)[C@H](c3ccc(-c4ccccc4)cc3)[C@@H]2C1 do in these assays?
KDM4C inh: inactive; T cruzi growth-1: 104.9; T cruzi growth-2: inconclusive; T cruzi growth-3: inactive; NIH3T3 tox: inactive; 3T3 cytotox 2: inactive

Results for C=CCN1CCC23c4c5ccc(O)c4OC2/C(=N\NC(=O)c2ccccc2)CCC3(O)C1C5 (stereo unspecified) ?
IDH1 mut inh: inactive

What do the screens show for `CCC(C)[C@H]1C(=O)O[C@H](C(C)C)C(=O)N(C)[C@@H](C(C)C)C(=O)O[C@H](C(C)C)C(=O)N(C)[C@@H](C(C)C)C(=O)O[C@H](C(C)C)C(=O)N1C` (stereo partly specified)?
IDH1 mut inh: inactive

What do the screens show for `O=C(Cn1cc(C(=O)c2ccccc2)c2ccccc21)NCC1CCCO1` (stereo unspecified)?
IDH1 mut inh: inactive

Results for CC(C)C1(NC(=O)C2CC3c4cccc5[nH]cc(c45)CC3N(C)C2)OC2(O)C3CCCN3C(=O)C(Cc3ccccc3)N2C1=O (stereo unspecified) ?
IDH1 mut inh: inactive

High-throughput results as filed in PubChem.
